In brackets after ≈: the same amount, converted by molar mass.
Assays:
Pseudomonas aeruginosa [1] = assay: Antibacterial activity against Pseudomonas aeruginosa CMCC 27853 measured after 24 hrs by ELISA; assay type: functional; settings: CMCC 27853, 24 h
Procedure, shortened: (§1)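 Broth microdilution MIC. Mid-log bacteria in MHB or TSB diluted 1000-fold, inoculated at 10^5 CFU/mL. Compounds added from DMSO stocks; final DMSO at most 0.05%. Incubation 24 h at 37 °C. Growth read as absorbance at 630 nm. MIC taken as the lowest concentration giving complete growth inhibition. Three independent experiments.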

Escherichia coli [2] = assay: Antibacterial activity against multidrug-resistant Escherichia coli ATCC BAA-196 measured after 24 hrs by ELISA; assay type: functional; settings: ATCC BAA-196, 24 h
Procedure, shortened: (§2)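 Broth serial dilution MIC. Mid-log bacteria in Mueller-Hinton or Tryptone Soya broth, diluted 1000-fold and inoculated at 10^5 CFU/mL. Compounds from DMSO stock, final DMSO ≤0.05%. Incubated 24 h at 37 °C; growth read as absorbance at 630 nm. MIC is the lowest concentration giving complete growth inhibition. Three independent experiments.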

Streptococcus pneumoniae = assay: Antibacterial activity against Streptococcus pneumoniae CMCC 31968 measured after 24 hrs by ELISA; assay type: functional; settings: CMCC 31968, 24 h
[3] = Selectivity index, ratio of IC50 for HEK293T cells to MIC for methicillin-resistant Staphylococcus aureus ATCC 33591; assay type: toxicity; settings: human, read-out: Selectivity Index
SGC-7901 = assay: Cytotoxicity against human SGC7901 cells measured after 48 hrs by CCK8 assay; assay type: functional, cell-based; settings: SGC-7901, 48 h
Procedure, shortened: (§3)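 Cells kept in DMEM with 10% FBS and penicillin-streptomycin at 37 °C, 5% CO2. About 1×10^4 cells per well attached for 24 h, then exposed for 48 h to 0.3, 1, 3, 10, 30 and 100 µmol/L of compound, in triplicate wells. CCK-8 added for 3 h, OD read at 450 nm. IC50 is the concentration inhibiting growth by 50%.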

[4] = Selectivity index, ratio of IC50 for HEK293T cells to MIC for methicillin-resistant Staphylococcus aureus ATCC 43300; assay type: toxicity; settings: human, read-out: Selectivity Index
[5] = Selectivity index, ratio of IC50 for HEK293T cells to MIC for Streptococcus pneumoniae CMCC 31968; assay type: toxicity; settings: human, read-out: Selectivity Index
Staphylococcus aureus [6] = assay: Antibacterial activity against methicillin-resistant Staphylococcus aureus ATCC 43300 measured after 24 hrs by ELISA; assay type: functional; settings: ATCC 43300, 24 h; procedure, shortened: as §2
HEK-293T = assay: Cytotoxicity against HEK293T cells measured after 48 hrs by CCK8 assay; assay type: cell-based; settings: Homo sapiens; procedure, shortened: as §3
Staphylococcus aureus [7] = assay: Antibacterial activity against Staphylococcus aureus CMCC 25923 measured after 24 hrs by ELISA; assay type: functional; settings: CMCC 25923, 24 h; procedure, shortened: as §1
[8] = Selectivity index, ratio of IC50 for HEK293T cells to MIC for multidrug-resistant Pseudomonas aeruginosa ATCC BAA-2111; assay type: toxicity; settings: human, read-out: Selectivity Index
[9] = Selectivity index, ratio of IC50 for HEK293T cells to MIC for Streptococcus pyogenes CMCC 32067; assay type: toxicity; settings: human, read-out: Selectivity Index
[10] = Cytotoxicity against human A590 cells measured after 48 hrs by CCK8 assay; assay type: functional, cell-based; procedure, shortened: as §3
Enterococcus faecalis = assay: Antibacterial activity against Enterococcus faecalis CMCC 29212 measured after 24 hrs by ELISA; assay type: functional; settings: CMCC 29212, 24 h; procedure, shortened: as §1
Pseudomonas aeruginosa [11] = assay: Antibacterial activity against multidrug-resistant Pseudomonas aeruginosa ATCC BAA-2111 measured after 24 hrs by ELISA; assay type: functional; settings: ATCC BAA-2111, 24 h; procedure, shortened: as §2
[12] = Selectivity index, ratio of IC50 for HEK293T cells to MIC for Enterococcus faecalis CMCC 29212; assay type: toxicity; settings: human, read-out: Selectivity Index
Escherichia coli [13] = assay: Antibacterial activity against Escherichia coli CMCC 44568 measured after 24 hrs by ELISA; assay type: functional; settings: CMCC 44568, 24 h; procedure, shortened: as §1
[14] = Selectivity index, ratio of IC50 for HEK293T cells to MIC for Pseudomonas aeruginosa CMCC 10104; assay type: toxicity; settings: human, read-out: Selectivity Index
[15] = Selectivity index, ratio of IC50 for HEK293T cells to MIC for Staphylococcus aureus CMCC(B) 26003; assay type: toxicity; settings: human, read-out: Selectivity Index
[16] = Selectivity index, ratio of IC50 for HEK293T cells to MIC for Bacillus subtilis CMCC 63501; assay type: toxicity; settings: human, read-out: Selectivity Index
Pseudomonas aeruginosa [17] = assay: Antibacterial activity against Pseudomonas aeruginosa CMCC 10104 measured after 24 hrs by ELISA; assay type: functional; settings: CMCC 10104, 24 h; procedure, shortened: as §1
Streptococcus pyogenes = assay: Antibacterial activity against Streptococcus pyogenes CMCC 32067 measured after 24 hrs by ELISA; assay type: functional; settings: CMCC 32067, 24 h; procedure, shortened: as §1
[18] = Selectivity index, ratio of IC50 for HEK293T cells to MIC for multidrug-resistant Escherichia coli ATCC BAA-196; assay type: toxicity; settings: human, read-out: Selectivity Index
Bacillus subtilis = assay: Antibacterial activity against Bacillus subtilis CMCC 63501 measured after 24 hrs by ELISA; assay type: functional; settings: CMCC 63501, 24 h; procedure, shortened: as §1
[19] = Selectivity index, ratio of IC50 for HEK293T cells to MIC for Escherichia coli CMCC 25922; assay type: toxicity; settings: human, read-out: Selectivity Index
[20] = Selectivity index, ratio of IC50 for HEK293T cells to MIC for Staphylococcus aureus CMCC 25923; assay type: toxicity; settings: human, read-out: Selectivity Index
[21] = Selectivity index, ratio of IC50 for HEK293T cells to MIC for Escherichia coli CMCC 44568; assay type: toxicity; settings: human, read-out: Selectivity Index
Escherichia coli [22] = assay: Antibacterial activity against Escherichia coli CMCC 25922 measured after 24 hrs by ELISA; assay type: functional; settings: CMCC 25922, 24 h; procedure, shortened: as §1
[23] = Selectivity index, ratio of IC50 for HEK293T cells to MIC for Pseudomonas aeruginosa CMCC 27853; assay type: toxicity; settings: human, read-out: Selectivity Index
Staphylococcus aureus [24] = assay: Antibacterial activity against methicillin-resistant Staphylococcus aureus ATCC 33591 measured after 24 hrs by ELISA; assay type: functional; settings: ATCC 33591, 24 h; procedure, shortened: as §2
Staphylococcus aureus [25] = assay: Antibacterial activity against Staphylococcus aureus CMCC(B) 26003 measured after 24 hrs by ELISA; assay type: functional; settings: CMCC(B) 26003, 24 h; procedure, shortened: as §1

SMILES | MIC (Pseudomonas aeruginosa [1]) | MIC (Escherichia coli [2]) | MIC (Streptococcus pneumoniae) | selectivity ratio [3] | IC50 (SGC-7901) | selectivity ratio [4] | selectivity ratio [5] | MIC (Staphylococcus aureus [6]) | IC50 (HEK-293T) | MIC (Staphylococcus aureus [7]) | selectivity ratio [8] | selectivity ratio [9] | IC50 [10] | MIC (Enterococcus faecalis) | MIC (Pseudomonas aeruginosa [11]) | selectivity ratio [12] | MIC (Escherichia coli [13]) | selectivity ratio [14] | selectivity ratio [15] | selectivity ratio [16] | also measured
CC/C(=N/NC(=N)N)c1cn(S(=O)(=O)c2ccc(C)cc2)c2ccc(Br)cc12 | > 278 µM | 8.68 µM (≈ 4.01 µg/mL) | 1.08 µM (≈ 0.499 µg/mL) | 26.6 | 3.92 µM | 26.6 | 53.4 | 2.17 µM (≈ 1 µg/mL) | 57.6 µM | 2.17 µM (≈ 1 µg/mL) | < 0.83 | 0.42 | 2.33 µM | 4.34 µM (≈ 2.01 µg/mL) | > 69.4 µM | 13.3 | 4.34 µM (≈ 2.01 µg/mL) | < 0.21 | 13.3 | 26.6 | MIC (Pseudomonas aeruginosa [17]): > 278 µM; MIC (Streptococcus pyogenes): 139 µM (≈ 64.2 µg/mL); selectivity ratio [18]: 6.64; MIC (Bacillus subtilis): 2.17 µM (≈ 1 µg/mL); selectivity ratio [19]: 1.66; selectivity ratio [20]: 13.3; selectivity ratio [21]: 13.3; MIC (Escherichia coli [22]): 34.7 µM (≈ 16 µg/mL); selectivity ratio [23]: < 0.21; MIC (Staphylococcus aureus [24]): 2.17 µM (≈ 1 µg/mL); MIC (Staphylococcus aureus [25]): 4.34 µM (≈ 2.01 µg/mL)
Cc1ccc(S(=O)(=O)n2cc(/C=N\NC(=N)N)c3cc(Br)ccc32)cc1 | > 296 µM | 1.15 µM (≈ 0.499 µg/mL) | > 296 µM | 63.9 | 4 µM | 63.9 | < 0.25 | 1.15 µM (≈ 0.499 µg/mL) | 73.5 µM | 2.31 µM (≈ 1 µg/mL) | < 0.99 | < 0.24 | 15.1 µM | 9.24 µM (≈ 4.01 µg/mL) | > 73.9 µM | 7.95 | 2.31 µM (≈ 1 µg/mL) | < 0.25 | 31.8 | 31.8 | MIC (Pseudomonas aeruginosa [17]): > 296 µM; MIC (Streptococcus pyogenes): > 296 µM; selectivity ratio [18]: 63.9; MIC (Bacillus subtilis): 2.31 µM (≈ 1 µg/mL); selectivity ratio [19]: 7.95; selectivity ratio [20]: 31.8; selectivity ratio [21]: 31.8; MIC (Escherichia coli [22]): 9.24 µM (≈ 4.01 µg/mL); selectivity ratio [23]: < 0.25; MIC (Staphylococcus aureus [24]): 1.15 µM (≈ 0.499 µg/mL); MIC (Staphylococcus aureus [25]): 2.31 µM (≈ 1 µg/mL)
C/C(=N/NC(=N)N)c1cn(S(=O)(=O)c2ccc(C)cc2)c2ccccc12 | 347 µM (≈ 128 µg/mL) | 10.8 µM (≈ 4 µg/mL) | 2.71 µM (≈ 1 µg/mL) | 9.78 | 2.38 µM | 9.78 | 19.6 | 5.42 µM (≈ 2 µg/mL) | 53 µM | 5.42 µM (≈ 2 µg/mL) | < 0.61 | 2.44 | 2.68 µM | 43.4 µM (≈ 16 µg/mL) | > 86.7 µM | 1.22 | 10.8 µM (≈ 4 µg/mL) | 4.89 | 4.89 | 4.89 | MIC (Pseudomonas aeruginosa [17]): 10.8 µM (≈ 4 µg/mL); MIC (Streptococcus pyogenes): 21.7 µM (≈ 8.01 µg/mL); selectivity ratio [18]: 4.89; MIC (Bacillus subtilis): 10.8 µM (≈ 4 µg/mL); selectivity ratio [19]: 2.44; selectivity ratio [20]: 9.78; selectivity ratio [21]: 4.89; MIC (Escherichia coli [22]): 21.7 µM (≈ 8.01 µg/mL); selectivity ratio [23]: 0.15; MIC (Staphylococcus aureus [24]): 5.42 µM (≈ 2 µg/mL); MIC (Staphylococcus aureus [25]): 10.8 µM (≈ 4 µg/mL)
Cc1ccc(S(=O)(=O)n2cc(/C=N\NC(=N)N)c3ccccc32)cc1 | 45.1 µM (≈ 16 µg/mL) | 11.3 µM (≈ 4.01 µg/mL) | 2.82 µM (≈ 1 µg/mL) | 15.4 | 2.12 µM | 30.7 | 30.7 | 2.82 µM (≈ 1 µg/mL) | 86.7 µM | 11.3 µM (≈ 4.01 µg/mL) | 7.67 | < 0.24 | 12.2 µM | 45.1 µM (≈ 16 µg/mL) | 11.3 µM (≈ 4.01 µg/mL) | 1.92 | 11.3 µM (≈ 4.01 µg/mL) | 7.68 | 7.68 | 15.4 | MIC (Pseudomonas aeruginosa [17]): 11.3 µM (≈ 4.01 µg/mL); MIC (Streptococcus pyogenes): > 361 µM; selectivity ratio [18]: 7.67; MIC (Bacillus subtilis): 5.64 µM (≈ 2 µg/mL); selectivity ratio [19]: 7.68; selectivity ratio [20]: 7.68; selectivity ratio [21]: 7.68; MIC (Escherichia coli [22]): 11.3 µM (≈ 4.01 µg/mL); selectivity ratio [23]: 1.92; MIC (Staphylococcus aureus [24]): 5.63 µM (≈ 2 µg/mL); MIC (Staphylococcus aureus [25]): 11.3 µM (≈ 4.01 µg/mL)
N=C(N)N/N=C\c1cn(S(=O)(=O)c2ccccc2)c2ccc(Br)cc12 | > 305 µM | 2.39 µM (≈ 1 µg/mL) | > 305 µM | 30 | 3.06 µM | 30 | < 0.23 | 2.39 µM (≈ 1 µg/mL) | 71.6 µM | 2.37 µM (≈ 0.996 µg/mL) | < 0.94 | 0.23 | 14.7 µM | 19.1 µM (≈ 8.02 µg/mL) | > 76.4 µM | 3.75 | 1.19 µM (≈ 0.5 µg/mL) | 7.5 | 0.47 | 15 | MIC (Pseudomonas aeruginosa [17]): 9.55 µM (≈ 4.01 µg/mL); MIC (Streptococcus pyogenes): 305 µM (≈ 128 µg/mL); selectivity ratio [18]: 30; MIC (Bacillus subtilis): 4.77 µM (≈ 2 µg/mL); selectivity ratio [19]: 7.5; selectivity ratio [20]: 30.2; selectivity ratio [21]: 60.2; MIC (Escherichia coli [22]): 9.55 µM (≈ 4.01 µg/mL); selectivity ratio [23]: < 0.23; MIC (Staphylococcus aureus [24]): 2.39 µM (≈ 1 µg/mL); MIC (Staphylococcus aureus [25]): 153 µM (≈ 64.2 µg/mL)

From ChEMBL document CHEMBL4400518, “Synthesis, antimicrobial and cytotoxic activities, and molecular docking studies of N-arylsulfonylindoles containing an aminoguanidine, a semicarbazide, and a thiosemicarbazide moiety” (Eur J Med Chem, 2019)
